Bioassay records as filed in PubChem.
Compounds with a hit are over-represented: about 1.8% of the library has one in this group of screens.
CHRM4 antagonist – antagonists of human muscarinic M4 receptor (CHRM4). P08173. CHO-hM4 cells, ACh EC80, Fluo-8 calcium fluorescence. inhibition, % at 3 µM. actives 0.73% (n = 360,000). AID 624125;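 active means inhibition above its plate's cutoff, the mean inhibition of sample wells plus 3 SD, cut at about 27% in these data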;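 further: 0% = acetylcholine EC80 with DMSO and 100% = DMSO without agonist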
Target sequence (P08173 whole entry, looked up): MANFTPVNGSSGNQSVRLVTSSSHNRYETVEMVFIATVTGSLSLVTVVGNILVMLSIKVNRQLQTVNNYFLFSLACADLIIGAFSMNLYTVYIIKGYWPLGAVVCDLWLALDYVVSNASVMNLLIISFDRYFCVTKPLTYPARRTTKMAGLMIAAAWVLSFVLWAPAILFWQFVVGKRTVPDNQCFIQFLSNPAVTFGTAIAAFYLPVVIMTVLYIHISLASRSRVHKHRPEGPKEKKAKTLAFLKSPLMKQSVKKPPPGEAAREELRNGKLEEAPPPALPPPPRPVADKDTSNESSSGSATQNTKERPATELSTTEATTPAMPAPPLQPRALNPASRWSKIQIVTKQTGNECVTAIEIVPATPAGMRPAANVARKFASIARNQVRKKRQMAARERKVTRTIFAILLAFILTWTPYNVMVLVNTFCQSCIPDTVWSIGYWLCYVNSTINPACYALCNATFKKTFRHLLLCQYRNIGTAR
M5 PAM – potentiates acetylcholine response at human M5 receptor | actives 0.3% (n = 360,000) | AID 624038 | CHO-K1 hM5, Fluo-8 calcium, ACh EC20 PAM; 0% = ACh EC20, 100% = ACh EC100 | activation, % at 3 µM | P08912;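 active means activation above the run cutoff, the mean activation of all test compounds plus 3 SD, cut at about 18% in these data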
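Assay system: CHO-K1 hM5 cells. Also added: acetylcholine at EC20 concentration, added after compound. Dosing: 3 µM, single dose. Times: compound preincubation 140 s before EC20 acetylcholine addition. Signal: Fluo-8 calcium fluorescence. Measure: % activation relative to EC20 and EC100 ACh responses. Repeats: singlicate, one well per test compound.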
CHRM5 antagonist – CHRM5 antagonism in calcium assay | P08912 | CHO-hM5 cells, Fluo-8 calcium fluorescence, ACh EC80 | inhibition, % at 3 µM | actives 0.59% (n = 360,000);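 active means inhibition above a per-plate cutoff, the mean of that plate's test compounds plus 3 SD, cut at about 27% in these data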;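 further: 0% = acetylcholine EC80 with DMSO and 100% = DMSO without agonist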
CHRM4 agonist – agonists of human muscarinic M4 receptor (CHRM4) | actives 0.14% (n = 360,000) | CHO-K1 hM4/Gqi5, Fluo-8 calcium fluorescence; vehicle 0%, full acetylcholine response 100% | P08173 | activation, % at 3 µM;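 active means activation above the run mean over all test wells plus 3 SD, cut at about 32% in these data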;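 further: peak over basal fluorescence ratio per well then scaled between controls; 0% = DMSO wells and 100% = acetylcholine at EC100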
CHRM4 PAM – CHRM4 positive allosteric modulation; P08173; CHO-K1 hM4/Gqi5, Fluo-8 calcium fluorescence, ACh EC20; 0% = ACh EC20, 100% = maximal ACh; activation, % at 3 µM; actives 0.4% (n = 360,000);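 active means activation above its plate's cutoff, the mean activation of sample wells plus 3 SD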
M5 ag – CHRM5 agonism in calcium assay | actives 0.19% (n = 360,000) | AID 624037 | CHO-K1 hM5 cells, Fluo-8 calcium fluorescence; 0% DMSO wells, 100% maximal acetylcholine response | P08912 | activation, % at 3 µM;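 active means activation above the run's mean over test compounds plus 3 SD, cut at about 23% in these data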;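 further: signal is peak over basal fluorescence ratio across the kinetic read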
An asterisk follows results filed as active.

SMILES | CHRM4 antagonist | M5 PAM | CHRM5 antagonist | CHRM4 agonist | CHRM4 PAM | M5 ag
C=CCn1c(=O)c(C(=O)Nc2ccccc2C)c(O)c2ccccc21 | -16 | 27* | -17 | 0 | -4 | 8
C[N+]1(CCCOC(=O)C2(c3ccccc3)CCCC2)CCOCC1 | 78* | -19 | 87* | 1 | -39 | -6
COc1cccc(/C=N/Nc2snc(SC)c2C#N)c1O | 10 | -14 | 17 | 35* | -12 | 21
Cn1ncc([N+](=O)[O-])c1C(=O)N/N=C/c1ccc(F)cc1 | 7 | 3 | -8 | 1 | 31* | 1
O=C(CSc1n[nH]c(=O)n1-c1cccnc1)N1CCOCC1 | 0 | 20* | -12 | 1 | 3 | 10
CC1=NNC(=O)/C1=C\c1cn(-c2ccccc2)nc1-c1ccc(F)cc1 | 3 | -4 | 50* | 6 | -7 | 21
CCCCCCCC/C=C\CCCCCCCC(=O)NCCc1ccc(O)c(O)c1 | 11 | 19* | -3 | 0 | 1 | 3
O=C1c2cccc3cccc(c23)C(=O)N1CC1CCN(CC(O)COc2ccc3ccccc3c2)CC1 (stereo not given) | 101* | -19 | 21 | 26 | -44 | -2
O=S(=O)([O-])C(c1ccccc1)[n+]1ccccc1 (stereo not given) | 9 | -1 | 4 | 1 | 6 | 5
COc1ccc(C(=O)CCC(=O)N2CCN(c3cc(C)ccc3C)CC2)cc1 | -6 | 0 | -4 | 8 | 2 | 0
COc1ccc(CCn2c(C3CCCCC3)nc3c(c(=O)c4ccccc4n3C)c2=O)cc1 | 1 | -8 | 8 | 45* | -14 | 10
COc1ccc(-c2ccc(C(=O)NCc3ccc(F)c(F)c3)c3occc23)c(C)c1 | 10 | -10 | 4 | 5 | -3 | -2
COc1ccc(CCNC(=O)CCCCCN2C(=O)[C@@H]3Cc4ccccc4CN3C2=O)cc1OC | -1 | -4 | 10 | 11 | -2 | 4
CC(=NO)c1ccc2c(c1)Cc1cc([N+](=O)[O-])ccc1-2 | -15 | -5 | 5 | 5 | 9 | -1
O=C(N/N=C/C(Br)=C\c1ccccc1)c1cccs1 | -4 | 23* | -29 | 2 | -1 | 6
O=C(Nc1cccc2ccccc12)c1ccc2sc([C@@H]3O[C@H](CO)[C@H](O)[C@H](O)[C@H]3O)nc2c1 | -6 | -9 | 13 | 0 | -2 | -1
CCCCC[C@@H](C)N1C[C@H](COCc2ccccc2)Oc2cc(N3CCC[C@H]3C(N)=O)ccc2S1(=O)=O | 14 | -1 | 5 | -1 | -5 | -1
O=C(Cn1cc(C(F)(F)F)ccc1=O)N/N=C/c1ccccc1 | -2 | 1 | 3 | 1 | -3 | 2
O=C(COC(=O)c1cc(=O)[nH]c(=O)[nH]1)Nc1cccc(S(=O)(=O)N2CCCCC2)c1 | 3 | 3 | 2 | 0 | -2 | 2
CCc1cc(=O)oc2cc(C)cc(OCC(=O)NC(Cc3c[nH]c4ccc(O)cc34)C(=O)O)c12 (stereo not given) | -20 | 3 | -3 | 0 | 21* | 3
COCCNC(=O)c1cc(-c2ccccc2)sc1N | 4 | 1 | 8 | 4 | 0 | 3
C[C@@H](c1ccccc1)N1C[C@@H](COCc2ccccc2)Oc2cc(N3CCC[C@@H]3CO)ccc2S1(=O)=O | 1 | -8 | 11 | 1 | 2 | 4
S=C(NCCC(c1ccccc1)c1ccccc1)Nc1ccc(Cl)cc1 | 19 | -14 | 33* | 9 | -20 | 1
CC(O)CN(CC(C)O)c1ccc2c(c1)Cc1cc([N+](=O)[O-])ccc1-2 (stereo not given) | 34* | -37 | 73* | 90* | -14 | 527*
CN(C)CC/C=C1/c2cc(F)ccc2Sc2ccc(Cl)cc21 | 96* | -29 | 99* | 4 | -16 | -19
SMILES | CHRM4 antagonist | M5 PAM | CHRM5 antagonist | CHRM4 agonist | CHRM4 PAM | M5 ag
COc1ccc(-n2c(C)cc(/C=C3\SC(=S)N(Cc4ccco4)C3=O)c2C)cc1 | 7 | 0 | 8 | 2 | 1 | 8
CCOc1ccc(S(=O)(=O)Nc2cccc(C(=O)NCC(c3ccccc3)N(C)C)c2)cc1 (stereo not given) | -12 | -14 | 11 | 16 | 5 | -3
Cc1ccc(CNC(=O)C2CCCN(S(=O)(=O)c3cccc4nonc34)C2)cc1 (stereo not given) | -4 | -3 | 16 | 1 | -7 | -2
Cc1ccc(C)c(CC(=O)N2CCCC(c3cc(C(=O)Nc4ccccc4Cl)no3)C2)c1 (stereo not given) | -7 | -4 | 5 | 1 | -5 | -2
CCN(CC)S(=O)(=O)c1ccc(C(=O)NCCOC(=O)c2ccc(F)cc2F)cc1 | 6 | -3 | 17 | 8 | -10 | 0
CC(C(=O)NC1CCCC1)N1CCN(Cc2ccccc2)CC1 (stereo not given) | 7 | 1 | 7 | 0 | -7 | -8
CCCNC(=O)C1(C)CCCN(C(=O)Cc2ccc3ccccc3c2)C1 (stereo not given) | -7 | -1 | 5 | 3 | 4 | 1
CCOC(=O)c1ccc(NC(=S)NCc2ccc(F)cc2)cc1 | 10 | -26 | 19 | 20 | -18 | 10
CCC(=O)N1CCCc2cc(S(=O)(=O)N3CCN(c4ccccn4)CC3)ccc21 | -5 | 33* | 8 | 6 | 0 | -6
Nc1nc2c(ncn2[C@@H]2O[C@H](CNS(=O)(=O)C3CC3)[C@@H](O)[C@H]2O)c(=O)[nH]1 | 4 | -2 | 4 | 1 | 6 | 0
Cc1ccccc1-n1c(Cn2c(=O)sc3ccccc32)nnc1SCC(=O)Nc1nccs1 | -5 | 2 | -3 | 2 | 4 | 2
Cc1ccc(-n2c(-c3ccc(Cl)cc3)n[nH]c2=S)c(C)c1 | 21 | -2 | 30* | 6 | 23* | 4
O=C(Nc1cccc(Br)c1)Oc1cccc2cccnc12 | 17 | -21 | 34* | 14 | -10 | 9
CS(=O)(=O)c1cc([N+](=O)[O-])c(Sc2nc3ccccc3[nH]2)c([N+](=O)[O-])c1 | 38* | 7 | 13 | 3 | -1 | 0
COc1cccc(NC(=O)C2CC(=O)N(Cc3ccco3)C2)c1 (stereo not given) | -6 | 2 | -5 | 2 | 21* | 0
Nc1nc(Nc2ccccc2)nc(NCc2ccccc2)c1[N+](=O)[O-] | -4 | 3 | 5 | -1 | -22 | -5
CCOc1cc(/C=C2\SC(=S)N(C(C(=O)O)c3ccccc3)C2=O)ccc1O (stereo not given) | 10 | -24 | 14 | 52* | -28 | 61*
